Data set [1] is described as follows: melting temperature; fluorescence melt of hairpins on a sequencing array, two-state fit, raised by 9.35 °C to match UV melts. To be noted: sodium 0.088 M. The method in brief: (§1)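 With Cy3 and quencher oligos annealed, library hairpins on a sequenced MiSeq flow cell were imaged for Cy3 fluorescence in 50 mM Na-HEPES pH 8.0, 25 mM NaCl, in 2.5 °C steps up to 60 °C. Melting temperature and folding enthalpy were derived from bootstrapped two-state fits of signals normalised to pre-quench Cy3 and to control constructs. Four replicates were combined by inverse variance, with fitted temperatures raised by 9.35 °C to match UV melts.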

The nature of data set [2]: folding enthalpy; higher = less favourable; fluorescence melt of hairpins on a sequencing array, two-state fit. To be noted: sodium 0.088 M. A digest of the protocol: as §1

As to GCGAACATCGC ((((...)))), the Tm in data set [1] worked out at 45.6 °C. In addition, the folding enthalpy in data set [2] is -17.1 kcal/mol.
The like results for GCGAACATTCGC ((((....)))) were, in that order, 48.2 °C and -21.4 kcal/mol.
The like results for GCGAACCTTCGC ((((....)))) were, in that order, 50.3 °C and -24.2 kcal/mol.
The like results for GCGAACGAAAGTTAGCGC ((((((....)))..))) were, in that order, 55.8 °C and -31 kcal/mol.
With GCGAACGAAAGTTTCCGC ((((((....)))..))), the Tm in data set [1] worked out at 36.2 °C. For the same sequence, the folding enthalpy in data set [2] was -21.1 kcal/mol.
The like results for GCGAACGGAAACATCCGC (((.(.(....).).))) were, in that order, 20.9 °C and -7.45 kcal/mol.
The like results for GCGAACTTTCGC ((((....)))) were, in that order, 51.1 °C and -20 kcal/mol.
The like results for GCGAAGATTCGC ((((....)))) were, in that order, 49 °C and -21.8 kcal/mol.
Consider GCGAAGCGAAAGCCTAGC ((.(.((....)).).)), for which the Tm in data set [1] worked out at 40.2 °C. Moreover, the folding enthalpy in data set [2] is -7.6 kcal/mol.
The like results for GCGAAGCGAAAGCCTTGC ((.(.((....)).).)) were, in that order, 36.3 °C and -7.85 kcal/mol.
The like results for GCGAAGCGAAAGCTGCGC (((.(((....))).))) were, in that order, 67.7 °C and -23.6 kcal/mol.
Regarding GCGAAGCGAAAGCTTAGC ((.((((....)))).)), the Tm in data set [1] came to 56 °C. The folding enthalpy in data set [2] was -16.1 kcal/mol.
Take GCGAAGGAAACTTCGC ((((((....)))))): the Tm in data set [1] worked out at 63.7 °C. In addition, the folding enthalpy in data set [2] is -34.8 kcal/mol.
The like results for GCGAAGGGTCGC ((((....)))) were, in that order, 48.2 °C and -12.1 kcal/mol.
The like results for GCGAATATCGC ((((...)))) were, in that order, 46.5 °C and -16.6 kcal/mol.
The like results for GCGAATCATCGC ((((....)))) were, in that order, 47.6 °C and -23.6 kcal/mol.
For the sequence GCGAATCGAAAGATCCGC (((.(((....))).))), in data set [1], the Tm was found to be 52.3 °C. Besides, the folding enthalpy in data set [2] was -47 kcal/mol.
The like results for GCGAATGAAAATTCGC ((((((....)))))) were, in that order, 65 °C and -36.3 kcal/mol.
The like results for GCGAATGGAAACACTCGC ((((.((....)).)))) were, in that order, 46.2 °C and -35.2 kcal/mol.
For the sequence GCGAATGGAAACGTTTGC ((.((.(....).)).)), in data set [1], the Tm amounted to 36 °C. For the same sequence, in data set [2], the folding enthalpy is -30.7 kcal/mol.
The like results for GCGAATTTTCGC ((((....)))) were, in that order, 53.2 °C and -29.5 kcal/mol.
The like results for GCGACAACTCGC ((((....)))) were, in that order, 41.7 °C and -21.2 kcal/mol.
The like results for GCGACACGAAAGTGCCGC (((.(((....))).))) were, in that order, 64.3 °C and -38.8 kcal/mol.
GCGACACTTCGC ((((....)))): the Tm in data set [1] worked out at 52.1 °C. In addition, the folding enthalpy in data set [2] was -26.7 kcal/mol.
With GCGACAGGAAACTGTTGC ((.((((....)))).)), the Tm in data set [1] was determined as 54.9 °C. Also, in data set [2], the folding enthalpy is -34.4 kcal/mol.
The like results for GCGACAGGTCGC ((((....)))) were, in that order, 56.2 °C and -27.1 kcal/mol.
The like results for GCGACAGTCGC ((((...)))) were, in that order, 46.7 °C and -27.8 kcal/mol.
The like results for GCGACCACTCGC ((((....)))) were, in that order, 47 °C and -25.4 kcal/mol.
As for GCGACCGAAAGGTACCGC ((((((....)))..))), the Tm in data set [1] came out at 47.2 °C. Moreover, in data set [2], the folding enthalpy was -21.9 kcal/mol.
The like results for GCGACCGAAAGGTGACGC ((((((....)))..))) were, in that order, 52 °C and -26.7 kcal/mol.
GCGACCGAAAGGTTCCGC ((((((....)))..))): the Tm in data set [1] was determined as 43.5 °C. The folding enthalpy in data set [2] is -18.8 kcal/mol.
The like results for GCGACCGAAAGGTTCGC ((((((....))).))) were, in that order, 65.6 °C and -33 kcal/mol.
The like results for GCGACCGATCGC ((((....)))) were, in that order, 45.6 °C and -21.4 kcal/mol.
The like results for GCGACCGCGAAAGCGCGC (((..(((....)))))) were, in that order, 56.1 °C and -15.4 kcal/mol.
For GCGACCGGAAACAGTCGC (((((.(....).))))), in data set [1], the Tm came out at 55.1 °C. Further, the folding enthalpy in data set [2] was -39.2 kcal/mol.
Turning to GCGACCGTTCGC ((((....)))), the Tm in data set [1] came to 49.1 °C. Further, the folding enthalpy in data set [2] was -22.8 kcal/mol.
The like results for GCGACCTCGAAAGAGCGC (((..(((....)))))) were, in that order, 49.1 °C and -31.1 kcal/mol.
The like results for GCGACCTTTCGC ((((....)))) were, in that order, 47 °C and -21.4 kcal/mol.

(Values after the array DNA melting data of Ke et al. (doi:10.1101/2024.01.08.574731).)
